According to ChEMBL document CHEMBL4312029, “Structure-activity relationship studies and in vitro and in vivo anticancer activity of novel 3-aroyl-1,4-diarylpyrroles against solid tumors and hematological malignancies” (Eur J Med Chem, 2020):
Calls of active or inactive are those of the source. The rule behind the calls is not given here.

How the values were obtained:
[1] = Cytotoxicity against IM resistant human LAMA84-r cells assessed as reduction in cell viability incubated for 48 hrs by MTT assay; format: functional, cell-based
[2] = tested on: KBM5; experiment: Induction of apoptotic cell death in human KBM5 cells expressing IM-sensitive wild type Bcr/Abl at 10 nM incubated for 48 hrs by Annexin V-staining based flow cytometry; format: functional
In short: (§1)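 KBM5-WT and KBM5-T315I cells exposed 48 h to 10 nM test compound alone or combined with 10 nM nilotinib (nilotinib alone as comparator). Apoptotic cells quantified by annexin V staining and flow cytometry; triplicate.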

[3] = tested on: KBM5; experiment: Cytotoxicity against human KBM5 cells expressing IM- sensitive wild type Bcr/Abl assessed as reduction in cell viability incubated for 48 hrs by MTT assay; format: functional, cell-based; conditions: KBM5, 48 h
[4] = tested on: KU812 cell line; experiment: Cytotoxicity against human KU812 cells expressing IM- sensitive wild type Bcr/Abl assessed as reduction in cell viability incubated for 48 hrs by MTT assay; format: functional, cell-based; conditions: KU812, 48 h
[5] = tested on: KBM5; experiment: Induction of apoptotic cell death in human KBM5 cells expressing IM-resistant Bcr/Abl T315I mutant at 10 nM incubated for 48 hrs by Annexin V-staining based flow cytometry; format: functional; in short: as §1
[6] = Cytotoxicity against human LAMA84-s cells expressing IM-sensitive wild type Bcr/Abl assessed as reduction in cell viability incubated for 48 hrs by MTT assay; format: functional, cell-based
[7] = tested on: KBM5; experiment: Cytotoxicity against human KBM5 cells expressing IM-resistant Bcr/Abl T315I mutant assessed as reduction in cell viability incubated for 48 hrs by MTT assay; format: functional, cell-based; conditions: KBM5, 48 h
[8] = target: Tubulin; experiment: Inhibition of tubulin polymerization (unknown origin) incubated for 15 mins followed by GTP addition and measured for 20 mins by spectrophotometry; format: protein-complex assay, Homo sapiens
In short: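 Tubulin assembly assay with tubulin at 10 µM. IC50 for inhibition of polymerization; run in duplicate or triplicate.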

[9] = tested on: MCF7; experiment: Cytotoxicity against human MCF7 cells assessed as reduction in cell growth incubated for 96 hrs by MTT assay; format: functional, cell-based; conditions: MCF7, 96 h
In short: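 Growth inhibition of human breast carcinoma cells, reported as IC50; run in duplicate or triplicate.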

[10] = target: Tubulin (Homo sapiens) (UniProt P68371+Q9H4B7+P0DPH7+P68366+Q13509+Q71U36+P04350+Q3ZCM7+P07437+P68363+Q9BQE3+Q6PEY2+Q13885+Q9BVA1+Q9BUF5); experiment: Inhibition of [3H]colchicine binding to tubulin (unknown origin) at 5 uM incubated for 10 mins by DEAE-cellulose filter method relative to control; format: protein-complex assay

IC50 [8] [nM] | inhibition [10] [%] | Structure (SMILES) | IC50 [1] [nM] | Activity [2] | IC50 [3] [nM] | IC50 [4] [nM] | Activity [5] | IC50 [6] [nM] | IC50 [7] [nM] | IC50 [9] [nM]
 |  | Cc1cn(-c2cc(NC(=O)c3ccc(C)c(Nc4nccc(-c5cccnc5)n4)c3)cc(C(F)(F)F)c2)cn1 [NILOTINIB] | 126 | Active | 12 | 10 | Active | 11 | 2420 | 
630 | 50 | COc1cc(C(=O)c2cn(-c3ccccc3)cc2-c2ccccc2Cl)cc(OC)c1OC |  |  |  |  |  |  |  | 76
360 | 95 | COc1cc(C(=O)c2cn(-c3ccc(C)cc3)cc2-c2ccc(N)cc2)cc(OC)c1OC |  |  |  |  |  |  |  | 6
480 | 42 | COc1ccc(-c2cn(-c3ccccc3)cc2C(=O)c2cc(OC)c(OC)c(OC)c2)cc1 |  |  |  |  |  |  |  | 70
